T cruzi intra: blocks T. cruzi growth inside host cells | intracellular Trypanosoma cruzi in host cells, plate reader | activity score (inhibition), % at 5.01 µM | actives 4.9% (n = 22,000) | AID 651903; in the data active = activity score above about 55%;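 note: parasites and compound incubated about four days before reading; 0% = median of neutral control wells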
INS-1E rescue: rescue of cytokine-induced death in INS-1E beta cells; INS-1E cytokine-induced death, ATP luminescence, 48 h; normalised: neutral wells 0, positive control 100; actives 0.1% (n = 20,000); protection from cytokine-induced ATP loss, % at 10 µM;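 active = mean replicate protection from cytokine-induced ATP loss at least 50% and at least 75% of replicates each reaching 50%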
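Material: INS-1E rat cells; Quantity: 8000 cells/well; Buffer or medium: phenol-red-free RPMI with 5% fetal bovine serum; Probe or stimulus: cytokine cocktail of IFN-γ, TNF-α and IL-1β; Compound dosing: single test concentration per compound, delivered by pin transfer; Incubation: 48 h co-treatment, 10 min post-lysis read; Signal: CellTiter-Glo luminescence.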
YB-1 expr inh: YB-1 expression inhibition; U2OS, qRT-PCR YB-1 vs CDIP delta delta Cp, 16 h; hits give high values; zero = DMSO, each unit about twofold; delta delta Cp (YB-1 minus CDIP) (concentration not given with the values); actives 0.37% (n = 30,000); AID 434959;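 active = delta delta Cp rounded down to an integer at or above 3, about 3 SD of DMSO wells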;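 note: higher means less YB-1 transcript or more CDIP transcript relative to DMSO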
Numbers without * were called inactive; · = no result shown. Shown is part of a subset that was picked to be rich in hits.

SMILES	T cruzi intra	INS-1E rescue	YB-1 expr inh
O=C1O[C@H](c2ccccc2)[C@H](c2ccccc2)N2[C@H]1[C@@H](C(=O)NC[C@H](O)c1ccccc1)[C@]1(C(=O)Nc3ccccc31)[C@H]2c1ccccc1OCCO	·	·	0.243
C[C@H](CO)N1C[C@H](C)[C@H](CN(C)Cc2ccc(C(=O)O)cc2)Oc2ccc(NC(=O)Nc3ccc(C(F)(F)F)cc3)cc2CC1=O	-19.2	-2.5	0.0278
C[C@@H]1CN([C@H](C)CO)C(=O)Cc2cc(NC(=O)Nc3ccc(C(F)(F)F)cc3)ccc2O[C@H]1CN(C)Cc1ccc2c(c1)OCO2	7.9	0.2	-0.239
CCCCCCCCC[C@@H](O)CC(=O)CCc1ccc(O)c(OC)c1	·	·	-0.128
C[C@H]1CN([C@@H](C)CO)C(=O)Cc2cc(NC(=O)Nc3ccc(C(F)(F)F)cc3)ccc2O[C@@H]1CN(C)Cc1ccc(C(F)(F)F)cc1	69.4*	-80.8	0.121
COC(=O)CCCCCCC(=O)N/N=C/c1ccc(Br)s1	-8.9	1.1	-0.507
Cc1noc(C)c1S(=O)(=O)Nc1cccc2c1O[C@@H](CN(C)Cc1ccccc1)[C@@H](C)CN([C@@H](C)CO)C2=O	-8.9	-0.2	-0.0807
C[C@H]1CN([C@@H](C)CO)C(=O)c2cccc(NC(=O)c3nc4ccccc4s3)c2O[C@H]1CN(C)Cc1ccc2c(c1)OCO2	57.3*	-21.2	0.07
C[C@H](CO)N1C[C@H](C)[C@H](CN(C)S(=O)(=O)c2ccc(Cl)cc2)Oc2ccc(NS(=O)(=O)c3ccc(F)cc3)cc2CC1=O	21.5	-5.8	0.176
CNC(=O)c1cccc2cccc(Br)c12	·	·	-0.668
C[C@@H]1CN([C@H](C)CO)C(=O)Cc2cc(NC(=O)Nc3ccc(C(F)(F)F)cc3)ccc2O[C@H]1CN(C)C(=O)Nc1ccc(C(F)(F)F)cc1	-15.1	-30.0	-0.41
Cc1noc(C)c1S(=O)(=O)Nc1ccc2c(c1)C(=O)N([C@@H](C)CO)C[C@H](C)[C@@H](CN(C)Cc1ccc(-c3ccccc3)cc1)O2	40.9	-18.6	0.0799
C=CCOC(=O)[C@H]1[C@@H]2C(=O)O[C@@H](c3ccccc3)[C@@H](c3ccccc3)N2[C@@H](c2ccc(OCCOC(=O)[C@H]3C[C@H]4C(=O)N5CCC[C@H]5C(=O)N4[C@H]3c3cccc(OCCO)c3)cc2)[C@]12C(=O)Nc1ccccc12	·	·	0.146
C[C@@H]1CN([C@H](C)CO)C(=O)Cc2cc(NS(=O)(=O)c3ccccc3)ccc2O[C@@H]1CN(C)Cc1ccc(C(=O)O)cc1	-17.8	-2.7	0.0669
Cc1noc(C)c1S(=O)(=O)Nc1ccc2c(c1)CC(=O)N([C@H](C)CO)C[C@@H](C)[C@H](CN(C)Cc1ccc(-c3ccccc3)cc1)O2	57.9*	-30.6	-0.154
O=C(CCCCCC(=O)N/N=C/c1ccc([N+](=O)[O-])s1)NO	64.3*	19.7	-0.628
C[C@H](CO)N1C[C@H](C)[C@H](CN(C)Cc2ccc(Cl)c(Cl)c2)Oc2ccc(NS(=O)(=O)c3cn(C)cn3)cc2CC1=O	14.3	7.5	13*
COc1ccc(NC(=O)Nc2cccc3c2O[C@@H](CN(C)Cc2ccc(Oc4ccccc4)cc2)[C@@H](C)CN([C@@H](C)CO)C3=O)cc1	35.5	-38.6	-0.0706
C[C@@H]1CCCCO[C@H](CN(C)Cc2ccc(Cl)c(Cl)c2)[C@@H](C)CN([C@H](C)CO)C(=O)c2cc(NC(=O)CCC(F)(F)F)ccc2O1	24.9	-8.8	-0.303
C[C@H]1CN([C@@H](C)CO)C(=O)Cc2cc(NC(=O)Nc3ccc(C(F)(F)F)cc3)ccc2O[C@@H]1CN(C)S(=O)(=O)c1ccc(F)cc1	35.3	0.5	-0.474
C[C@H]1CN([C@@H](C)CO)C(=O)c2cccc(NC(=O)c3nc4ccccc4s3)c2O[C@@H]1CN(C)Cc1ccc(-c2ccccc2)cc1	72.9*	-18.1	-0.314
Cc1noc(C)c1S(=O)(=O)Nc1cccc2c1O[C@@H](CN(C)Cc1ccc(C(=O)Nc3ccccc3N)cc1)[C@@H](C)CN([C@@H](C)CO)C2=O	66.1*	-16.7	-0.538
C[C@H]1CN([C@@H](C)CO)C(=O)Cc2cc(NC(=O)C3CC3)ccc2O[C@H]1CN(C)C(=O)Nc1ccc(F)cc1	-17.3	2.7	0.51
C[C@H](CO)N1C[C@H](C)[C@@H](CN(C)Cc2ccc(-c3ccccc3)cc2)Oc2c(NC(=O)c3ccncc3)cccc2C1=O	56.7*	-28.5	0.0637
C[C@@H]1CN([C@@H](C)CO)C(=O)c2cccc(NC(=O)c3ccncc3)c2O[C@H]1CN(C)Cc1ccc(-c2ccccc2)cc1	82.7*	-22.1	0.354
SMILES	T cruzi intra	INS-1E rescue	YB-1 expr inh
COc1ccc(-c2cnc3c(c2)C(=O)N([C@H](C)CO)C[C@H](C)[C@H](CN(C)S(=O)(=O)c2ccc(F)cc2)O3)cc1	34.9	·	0.0357
CC(C)S(=O)(=O)/C(C#N)=C/Nc1ncccn1	·	·	-0.233
C[C@H](CO)N1C[C@H](C)[C@H](CN(C)Cc2ccccc2)Oc2c(NC(=O)c3nc4ccccc4s3)cccc2C1=O	49.4	-26.5	0.358
C[C@@H]1CN([C@H](C)CO)C(=O)c2cccc(NC(=O)Nc3ccc4c(c3)OCO4)c2O[C@@H]1CN(C)Cc1ccc(Oc2ccccc2)cc1	4.2	-9.4	0.0716
C[C@@H]1CN([C@@H](C)CO)C(=O)c2cccc(N(C)C)c2O[C@@H]1CN(C)Cc1ccncc1	-20.0	1.4	-0.154
C[C@H](CO)N1C[C@H](C)[C@H](CN(C)C(=O)Nc2cccc3ccccc23)Oc2ccc(NS(=O)(=O)c3ccc(F)cc3)cc2C1=O	-6.3	·	0.932
C[C@H]1CN([C@@H](C)CO)C(=O)c2cc(N(C)C)ccc2O[C@@H]1CN(C)C(=O)NC1CCCCC1	-23.0	2.4	0.0177
C[C@H]1CN([C@@H](C)CO)C(=O)c2cc(NS(C)(=O)=O)ccc2O[C@H]1CN(C)Cc1ccc(-c2ccccc2)cc1	3.3	-7.6	-0.148
C[C@H]1CN([C@@H](C)CO)C(=O)c2cc(NC(=O)Cc3cn(C)c4ccccc34)ccc2O[C@H]1CN(C)S(=O)(=O)c1cn(C)cn1	-9.9	·	-0.834
C[C@@H]1CN([C@H](C)CO)C(=O)c2cccc(NC(=O)Nc3ccc(C(F)(F)F)cc3)c2O[C@@H]1CN(C)Cc1ccc(C(F)(F)F)cc1	88.6*	-37.3	0.241
C[C@H]1CN([C@@H](C)CO)C(=O)c2cccc(NC(=O)Nc3ccc(F)cc3)c2O[C@@H]1CN(C)Cc1ccc(-c2ccccc2)cc1	-14.5	-33.6	0.182
C[C@@H]1CN([C@@H](C)CO)C(=O)Cc2cc(NC(=O)Nc3ccc(C(F)(F)F)cc3)ccc2O[C@@H]1CN(C)S(=O)(=O)c1ccc(Cl)cc1	80.5*	-22.6	-0.141
COc1ccc(S(=O)(=O)N(C)C[C@@H]2Oc3c(NC(=O)Nc4cccc5ccccc45)cccc3C(=O)N([C@@H](C)CO)C[C@H]2C)cc1	8.7	81.2*	0.0438
COc1ccc(S(=O)(=O)N(C)C[C@@H]2Oc3c(NC(=O)Nc4ccc(F)cc4)cccc3C(=O)N([C@@H](C)CO)C[C@H]2C)cc1	8.5	14.2	-0.0296
COc1ccc(CN(C)C[C@H]2OCCCC[C@@H](C)Oc3ccc(NC(=O)Nc4ccc(F)cc4)cc3C(=O)N([C@H](C)CO)C[C@@H]2C)cc1	0.1	-12.3	0.0112
C[C@H](CO)N1C[C@H](C)[C@H](CN(C)Cc2ccc(-c3ccccc3)cc2)Oc2ccc(NC(=O)Nc3ccc(C(F)(F)F)cc3)cc2C1=O	40.9	·	-0.985

Compound activity: PubChem, Broad Institute
